IC50 data for 37 compounds are collected here from ChEMBL document CHEMBL1135626, “Imidazole inhibitors of cytokine release: probing substituents in the 2 position” (J Med Chem, 2002).

The target in test [1] is Mitogen-activated protein kinase 14 (Homo sapiens, UniProt Q16539). As to the kind of experiment: Inhibition of Mitogen-activated protein kinase p38 (P38 MAPK).
A short description of test [2]: Inhibition of the release of tumor necrosis factor alpha from peripheral blood mononuclear cells. The format is functional. The conditions noted are these: Homo sapiens. The method, boiled down:
(§1)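 PBMC isolated from healthy donor blood by density gradient centrifugation, ~10⁶ cells/mL, preincubated 15 min (37 °C, 5% CO2) with compounds in DMSO (1% final), then LPS 1µg/mL (E. coli 026:B6) for 4 h. Supernatant IL-1β and TNF-α by ELISA after ice stop and centrifugation. IC50 from semilog plot of % reduction vs control, 10^-4–10^-8 M; at least duplicate.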

The species named for test [3] is Homo sapiens. As to the kind of experiment: Ability to inhibit the release of interleukin-1-beta (IL-1 beta) from whole blood. In kind it is functional. The method, boiled down:
(§2)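 Human whole blood preincubated 15 min (37 °C, 5% CO2) with compounds in Cremophor EL/ethanol 70:30 (1% final), then stimulated 4 h with 1µg/mL LPS (E. coli 026:B6). Reaction stopped on ice, samples centrifuged, supernatant IL-1β and TNF-α measured by ELISA. IC50 read from semilog plot of % reduction vs control over 10^-4–10^-8 M; at least duplicate.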

The species named for test [4] is Homo sapiens. As to the kind of experiment: Ability to inhibit the release of tumor necrosis factor alpha (TNF-alpha) from whole blood. In kind it is functional. In short, it runs like this: as §2
Test [5] in a line: Inhibition of the release of interleukin-1-beta from peripheral blood mononuclear cells. In kind it is functional. The conditions noted are these: Homo sapiens. In short, it runs like this: as §1

Mitogen-activated protein kinase 14, sequence (Q16539 whole entry): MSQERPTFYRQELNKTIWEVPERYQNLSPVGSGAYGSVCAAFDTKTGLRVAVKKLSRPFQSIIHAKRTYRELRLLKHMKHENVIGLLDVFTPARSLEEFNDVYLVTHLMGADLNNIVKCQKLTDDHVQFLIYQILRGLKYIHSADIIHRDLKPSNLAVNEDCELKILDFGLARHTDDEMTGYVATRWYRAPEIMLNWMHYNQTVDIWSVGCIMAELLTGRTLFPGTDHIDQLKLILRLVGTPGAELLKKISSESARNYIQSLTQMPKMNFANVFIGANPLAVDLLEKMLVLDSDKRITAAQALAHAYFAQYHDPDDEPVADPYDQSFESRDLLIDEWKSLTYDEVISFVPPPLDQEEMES

Take `C[S+]([O-])c1cc(CSc2nc(-c3ccncc3)c(-c3ccc(F)cc3)[nH]2)ccc1O` (configuration not stated): the IC50 (as a rule, the concentration that inhibits the measured activity by half) in test [1] is 3400 nM; in test [2] it was 5 µM; in test [3], 12.1 µM; in test [4], 9 µM; in test [5] it was 2300 nM.

As for `C[S+]([O-])c1ccc(CSc2nc(-c3ccc(Cl)cc3)c(-c3ccncc3)[nH]2)cc1` (configuration not stated), the IC50 worked out at 1400 nM in test [1], 3.1 µM in test [2] and 320 nM in test [5].

Regarding `C[S+]([O-])c1ccc(CCCSc2nc(-c3ccc(F)cc3)c(-c3ccncc3)[nH]2)cc1` (configuration not stated), the IC50 is 750 nM in test [1], 3.6 µM in test [2] and 180 nM in test [5].

With `CS(=O)(=O)c1ccc(CSc2nc(-c3ccccc3)c(-c3ccncc3)[nH]2)cc1`, the IC50 came to 8 µM in test [2] and 1700 nM in test [5].

As for `Oc1cccc(CSc2nc(-c3ccc(F)cc3)c(-c3ccncc3)[nH]2)c1`, the values for the IC50 in test [2] and in test [5] were 5.4 µM and 310 nM, respectively.

In the case of `CSc1ccc(CSc2nc(-c3ccc(F)cc3)c(-c3ccncc3)[nH]2)cc1`, the IC50 in test [2] stood at 4.9 µM; in test [5] it was 670 nM.

As for `Oc1ccccc1CSc1nc(-c2ccc(F)cc2)c(-c2ccncc2)[nH]1`, the concentration for half-maximal inhibition (IC50) in test [2] is 24.8 µM; in test [5], 440 nM.

As for `C[S+]([O-])c1ccc(CCSc2nc(-c3ccncc3)c(-c3ccc(F)cc3)[nH]2)cc1` (configuration not stated), the IC50 turned out to be 1500 nM in test [1], 7.3 µM in test [2] and 500 nM in test [5].

Consider `CS(=O)(=O)c1ccc(CSc2nc(-c3ccc(Br)cc3)c(-c3ccncc3)[nH]2)cc1`, for which the values for the IC50 in test [2] and in test [5] were 7.3 µM and 640 nM, respectively.

Regarding `CSc1ccc(CSc2nc(-c3ccc(Cl)cc3)c(-c3ccncc3)[nH]2)cc1`, the IC50 in test [2] stood at 14 µM; in test [5], 2200 nM.

Consider `CSc1ccc(CSc2nc(-c3ccc(Br)cc3)c(-c3ccncc3)[nH]2)cc1`, for which the IC50 came to 12.9 µM in test [2] and 2400 nM in test [5].

Consider `C[S+]([O-])c1cc(Cl)cc(CSc2nc(-c3ccc(F)cc3)c(-c3ccncc3)[nH]2)c1O` (configuration not stated), for which the IC50 was 28 µM in test [2] and 4400 nM in test [5].

`C[S+]([O-])c1ccc(O)c(CSc2nc(-c3ccc(F)cc3)c(-c3ccncc3)[nH]2)c1` (configuration not stated): the IC50 was determined as 5.8 µM in test [2], 13 µM in test [3], 103 µM in test [4] and 1000 nM in test [5].

As to `CSc1cc(CSc2nc(-c3ccncc3)c(-c3ccc(F)cc3)[nH]2)ccc1O`, the IC50 in test [1] stood at 3800 nM; in test [2] it was 1.1 µM; in test [5], 280 nM.

For the compound `Fc1ccc(-c2[nH]c(CCc3ccccc3)nc2-c2ccncc2)cc1`, the IC50 was 690 nM in test [1], 5.4 µM in test [2] and 140 nM in test [5].

As for `C[S+]([O-])c1ccccc1CSc1nc(-c2ccc(F)cc2)c(-c2ccncc2)[nH]1` (configuration not stated), the concentration for half-maximal inhibition (IC50) in test [2] was determined as 15 µM; in test [3] it was 4 µM; in test [4] it was 47.5 µM; in test [5] it was 900 nM.

Consider `C[S+]([O-])c1ccc(CSc2nc(-c3ccccc3)c(-c3ccncc3)[nH]2)cc1` (configuration not stated), for which the values for the IC50 in test [1], in test [2] and in test [5] were 12000 nM, 4.3 µM and 840 nM, respectively.

For `CSc1ccc(O)c(CSc2nc(-c3ccc(F)cc3)c(-c3ccncc3)[nH]2)c1`, the IC50 in test [2] is 5.1 µM; in test [5] it was 740 nM.

In the case of `Oc1ccc(CSc2nc(-c3ccncc3)c(-c3ccc(F)cc3)[nH]2)cc1`, the half-maximal inhibitory concentration (IC50) in test [1] stood at 5700 nM; in test [2], 6.8 µM; in test [5], 370 nM.

Consider `CSc1cc(Cl)cc(CSc2nc(-c3ccc(F)cc3)c(-c3ccncc3)[nH]2)c1O`, for which the IC50 in test [2] was 13.3 µM; in test [5] it was 640 nM.

As to `C[S+]([O-])c1ccc(CSc2nc(-c3ccc(Br)cc3)c(-c3ccncc3)[nH]2)cc1` (configuration not stated), the half-inhibitory concentration (IC50) in test [1] was found to be 3800 nM; in test [2] it was 7.8 µM; in test [5], 820 nM.

Consider `CS(=O)(=O)c1ccc(CSc2nc(-c3ccc(Cl)cc3)c(-c3ccncc3)[nH]2)cc1`, for which the IC50 turned out to be 6.1 µM in test [2] and 320 nM in test [5].

For the compound `CS(=O)(=O)c1ccc(CSc2nc(-c3ccc(F)cc3)c(-c3ccncc3)[nH]2)cc1`, the IC50 in test [2] stood at 2.5 µM; in test [3] it was 2.9 µM; in test [4], 28.8 µM; in test [5], 330 nM.

`N#CCSc1nc(-c2ccncc2)c(-c2ccc(F)cc2)[nH]1`: the IC50 in test [2] was 2.3 µM; in test [5], under 100 nM.

With `C[S+]([O-])c1ccc(CSc2nc(-c3ccc(F)cc3)c(-c3cccnc3)[nH]2)cc1` (configuration not stated), the IC50 in test [2] is over 100 µM; in test [5] it was 98000 nM.

For the compound `Fc1ccc(-c2[nH]c(SCC3CCCCC3)nc2-c2ccncc2)cc1`, the IC50 was found to be 33.8 µM in test [2] and 240 nM in test [5].

Turning to `Fc1ccc(-c2[nH]c(SCCCc3ccccc3)nc2-c2ccncc2)cc1`, the IC50 in test [2] was 16 µM; in test [5], 470 nM.

Consider `Fc1ccc(-c2[nH]c(SCCc3ccccc3)nc2-c2ccncc2)cc1`, for which the IC50 came to 23.5 µM in test [2] and 640 nM in test [5].

Turning to `Fc1ccc(-c2[nH]c(/C=C/c3ccccc3)nc2-c2ccncc2)cc1`, the IC50 in test [2] amounted to 6.5 µM; in test [5] it was 130 nM.

Consider `CSc1ccc(CSc2nc(-c3ccccc3)c(-c3ccncc3)[nH]2)cc1`, for which the IC50 in test [2] is 17.1 µM; in test [5], 72500 nM.

`C[S+]([O-])c1ccc(CSc2nc(-c3ccc(F)cc3)c(-c3ccncc3)[nH]2)cc1` (configuration not stated): the IC50 in test [1] amounted to 4000 nM; in test [2], 1.1 µM; in test [3] it was 2.78 µM; in test [4], 20.3 µM; in test [5], 380 nM.

In the case of `CSc1cccc(CSc2nc(-c3ccncc3)c(-c3ccc(F)cc3)[nH]2)c1`, the IC50 in test [1] is 2300 nM; in test [2], 12 µM; in test [5], 550 nM.

Take `Fc1ccc(-c2[nH]c(SCc3cccc4ccccc34)nc2-c2ccncc2)cc1`: the IC50 in test [2] came out at 8.8 µM; in test [5] it was 820 nM.

As for `Fc1ccc(-c2[nH]c(SCc3ccccc3)nc2-c2ccncc2)cc1`, the IC50 turned out to be 35000 nM in test [1], 3.5 µM in test [2] and 300 nM in test [5].

Regarding `C[S+]([O-])c1cccc(CSc2nc(-c3ccncc3)c(-c3ccc(F)cc3)[nH]2)c1` (configuration not stated), the IC50 in test [1] worked out at 2100 nM; in test [2], 23.5 µM; in test [3], 4.1 µM; in test [4], 33.5 µM; in test [5] it was 1000 nM.

Take `CSc1nc(-c2ccncc2)c(-c2ccc(F)cc2)[nH]1`: the IC50 in test [1] was 630 nM; in test [2], 0.9 µM; in test [3], 1.2 µM; in test [4], 4.2 µM; in test [5] it was 44 nM.

As to `CSc1ccccc1CSc1nc(-c2ccc(F)cc2)c(-c2ccncc2)[nH]1`, the IC50 in test [2] was 18.3 µM; in test [5], 6700 nM.
